Paper PMC10166615 (Bioorganic & Medicinal Chemistry, 2023)

Columns and labels:
[1] = Pharmacokinetics after p.o. and i.v. administration; format: in vivo; conditions: mouse
[2] = Liver microsomes metabolic stability, mouse; format: in vitro ADME
Outline: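 Mouse liver microsomes at 0.5 mg/mL final protein in K/Mg buffer. Test compound went from a 10 mM stock in ACN into a 1.5 µM spiking solution containing 0.75 mg/mL microsomes. After 5 min pre-incubation at 37 °C, reactions were started with 6 mM NADPH stock. They were quenched with ACN containing internal standard at 0, 5, 15, 30 and 45 min, then shaken and centrifuged.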

SARS-CoV-2 = assay: Antiviral activity in Vero E6 cells; format: cell-based; conditions: for antiviral activity relative to nirmatrelvir: EC50 against SARS-CoV-2 compared with nirmatrelvir
[3] = Liver microsomes metabolic stability, human; format: in vitro ADME

`CC(C)(C)[C@H](NC(=O)C(F)(F)F)C(=O)N1C[C@@H]2CCC[C@@H]2[C@H]1C(=O)N[C@H](C#N)C[C@@H]1CCNC1=O` [1a, (1S,3aR,6aS)-N-((S)-1-cyano-2-((S)-2-oxopyrrolidin-3-yl)ethyl)-2-((S)-3,3-dimethyl-2-(2,2,2-trifluoroacetamido)butanoyl)octahydrocyclopenta[c]pyrrole-1-carboxamide] showed an AUC(0-inf) ([1]; male, plasma, iv, 10 mg/kg) of 2670 ng·h/mL, an AUC(0-t) ([1]; male, plasma, iv, 10 mg/kg) of 2670 ng·h/mL and an MRT inf ([1]; male, plasma, iv, 10 mg/kg) of 14.4 min. The clearance ([1]; male, plasma, iv, 10 mg/kg) was 69.3 mL/min/kg, the half-life ([1]; male, plasma, iv, 10 mg/kg) was 66 min and the bioavailability ([1]; male, plasma, oral, 20 mg/kg) was 22.8%. For the same compound, the AUC(0-inf) ([1]; male, plasma, po, 20 mg/kg) was 1220 ng·h/mL, the AUC(0-t) ([1]; male, plasma, po, 20 mg/kg) was 1220 ng·h/mL and the Cmax ([1]; male, plasma, po, 20 mg/kg) was 1310 ng/mL. The MRT inf ([1]; male, plasma, po, 20 mg/kg) was 52.8 min, the Tmax ([1]; male, plasma, po, 20 mg/kg) was 25.2 min and the half-life ([1]; male, plasma, po, 20 mg/kg) was 60 min. For the same compound, the Vss_obs ([1]; i.v. (10 mg/kg)) was 1011.00 mL/kg, the CLint scaled at 1 µM [2] was 368 mL/min/kg and the half-life at 1 µM [2] was 14.8 min. For the same compound, the “metabolic stability (in words)” value [2] was “susceptible to metabolic effects”, the RNA copy inhibition% (SARS-CoV-2; 1 μM compound, preliminary screening) was 70% and the “antiviral activity relative to nirmatrelvir” value (SARS-CoV-2) was 2 fold. For the same compound, the CLint scaled at 1 µM [3] was 22 mL/min/kg, the half-life at 1 µM [3] was 78.9 min and the “metabolic stability (in words)” value [3] was “moderate metabolic stability”.

For `CC(C)(C)[C@H](NS(=O)(=O)C(F)(F)F)C(=O)N1C[C@H]2[C@@H]([C@H]1C(=O)N[C@H](C#N)C[C@@H]1CCNC1=O)C2(C)C` [2b, (1R,2S,5S)-N-((S)-1-cyano-2-((S)-2-oxopyrrolidin-3-yl)ethyl)-3-((S)-3,3-dimethyl-2-((trifluoromethyl)sulfonamido)butanoyl)-6,6-dimethyl-3-azabicyclo[3.1.0]hexane-2-carboxamide], the clearance ([1]; male, plasma, iv, 10 mg/kg) was 41 mL/min/kg, the CLint scaled at 0.75 h, 1 µM [2] was 55.8 mL/min/kg and the “metabolic stability (in words)” value [2] was “moderate metabolic stability”. The “antiviral activity relative to nirmatrelvir” value (SARS-CoV-2) was 4 fold, the CLint scaled at 0.75 h, 1 µM [3] was 2.67 mL/min/kg and the “metabolic stability (in words)” value [3] was “stable”.

Compound `CC(C)(C)[C@H](NC(=O)C(F)(F)F)C(=O)N1C[C@H]2[C@@H]([C@H]1C(=O)N[C@H](C#N)C[C@@H]1CCNC1=O)C2(C)C` [Nirmatrelvir, reference compound] has a clearance ([1]; male, plasma, iv, 10 mg/kg) of 50.1 mL/min/kg and a CLint scaled at 0.75 h, 1 µM [2] of 1180 mL/min/kg.
